Experimental data taken from ChEMBL document CHEMBL5661979, “Pharmacological inhibition of BMK1 suppresses tumor growth through promyelocytic leukemia protein” (Cancer Cell, 2010).

How the values were obtained:
[1] = biological target: Dual specificity protein kinase TTK (Homo sapiens) (UniProt P33981); experiment: Inhibition of TTK (unknown origin) assessed as remaining activity at 10 uM by ATP-competition binding assay relative to control
[2] = biological target: T1, Mitogen-activated protein kinase kinase kinase kinase 2 (Homo sapiens) (UniProt Q12851); experiment: Inhibition of GCK in human HeLa cells lysate at 10 uM pre incubated for 15 mins followed by ADP acyl phosphate probe addition and measured after 10 mins by LC-MS/MS analysis relative to control; type: subcellular; conditions: time 25.0 min
T1 sequence (whole entry): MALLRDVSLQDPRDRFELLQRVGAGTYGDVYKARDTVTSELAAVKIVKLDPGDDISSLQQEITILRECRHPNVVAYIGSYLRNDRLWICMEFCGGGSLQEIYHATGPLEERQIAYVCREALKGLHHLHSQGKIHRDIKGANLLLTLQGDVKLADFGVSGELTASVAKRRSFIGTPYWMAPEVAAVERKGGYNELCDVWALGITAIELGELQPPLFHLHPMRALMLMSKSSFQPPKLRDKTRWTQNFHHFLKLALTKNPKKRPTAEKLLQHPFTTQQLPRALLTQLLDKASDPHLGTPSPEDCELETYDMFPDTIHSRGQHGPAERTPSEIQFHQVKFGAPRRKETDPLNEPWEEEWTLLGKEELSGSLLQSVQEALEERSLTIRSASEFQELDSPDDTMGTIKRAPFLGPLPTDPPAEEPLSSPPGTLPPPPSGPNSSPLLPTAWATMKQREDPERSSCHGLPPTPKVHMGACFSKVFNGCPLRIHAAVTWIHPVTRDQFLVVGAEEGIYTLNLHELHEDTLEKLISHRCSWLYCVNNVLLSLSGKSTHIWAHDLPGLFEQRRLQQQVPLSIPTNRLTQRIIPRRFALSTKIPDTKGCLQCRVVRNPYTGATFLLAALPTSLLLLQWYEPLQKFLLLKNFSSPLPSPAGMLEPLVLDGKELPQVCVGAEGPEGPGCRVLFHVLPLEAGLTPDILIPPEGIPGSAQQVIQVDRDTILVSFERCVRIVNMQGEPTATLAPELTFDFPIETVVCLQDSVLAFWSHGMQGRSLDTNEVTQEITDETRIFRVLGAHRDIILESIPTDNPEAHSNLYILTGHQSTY

[3] = biological target: Cyclin-dependent kinase 16 (Homo sapiens, UniProt Q00536); experiment: Inhibition of PCTAIRE1 in human HeLa cells lysate pre incubated for 15 mins followed by ADP acyl phosphate probe addition and measured after 10 mins by LC-MS/MS analysis; type: subcellular
Chain of Cyclin-dependent kinase 16 (Q00536 whole entry): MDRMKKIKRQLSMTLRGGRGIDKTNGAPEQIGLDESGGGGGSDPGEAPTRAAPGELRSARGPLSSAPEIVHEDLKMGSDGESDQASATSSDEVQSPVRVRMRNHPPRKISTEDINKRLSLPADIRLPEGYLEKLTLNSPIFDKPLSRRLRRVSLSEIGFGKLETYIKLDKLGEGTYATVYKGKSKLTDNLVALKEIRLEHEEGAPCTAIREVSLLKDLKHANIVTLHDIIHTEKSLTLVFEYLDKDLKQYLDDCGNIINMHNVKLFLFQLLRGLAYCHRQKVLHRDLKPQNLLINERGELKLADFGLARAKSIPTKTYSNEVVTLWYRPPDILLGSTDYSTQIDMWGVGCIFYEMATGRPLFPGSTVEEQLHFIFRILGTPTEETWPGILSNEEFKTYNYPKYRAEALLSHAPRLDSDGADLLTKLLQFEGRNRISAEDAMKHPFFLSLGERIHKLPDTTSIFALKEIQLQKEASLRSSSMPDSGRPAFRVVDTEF

[4] = biological target: Serine/threonine-protein kinase 24 (Homo sapiens, UniProt Q9Y6E0); experiment: Inhibition of MST3 in human HeLa cells lysate at 10 uM pre incubated for 15 mins followed by ATP acyl phosphate probe addition and measured after 10 mins by LC-MS/MS analysis relative to control; type: subcellular; conditions: time 25.0 min
[5] = biological target: Serine/threonine-protein kinase 3/4 (Homo sapiens, UniProt Q13043+Q13188); experiment: Inhibition of MST1/2 in human HeLa cells lysate pre incubated for 15 mins followed by ATP acyl phosphate probe addition and measured after 10 mins by LC-MS/MS analysis; type: subcellular
[6] = biological target: T2, Scaffold protein ILK (Homo sapiens) (UniProt Q13418); experiment: Inhibition of ILK in human HeLa cells lysate at 50 uM pre incubated for 15 mins followed by ATP acyl phosphate probe addition and measured after 10 mins by LC-MS/MS analysis relative to control; type: subcellular; conditions: time 25.0 min
T2 sequence (whole entry): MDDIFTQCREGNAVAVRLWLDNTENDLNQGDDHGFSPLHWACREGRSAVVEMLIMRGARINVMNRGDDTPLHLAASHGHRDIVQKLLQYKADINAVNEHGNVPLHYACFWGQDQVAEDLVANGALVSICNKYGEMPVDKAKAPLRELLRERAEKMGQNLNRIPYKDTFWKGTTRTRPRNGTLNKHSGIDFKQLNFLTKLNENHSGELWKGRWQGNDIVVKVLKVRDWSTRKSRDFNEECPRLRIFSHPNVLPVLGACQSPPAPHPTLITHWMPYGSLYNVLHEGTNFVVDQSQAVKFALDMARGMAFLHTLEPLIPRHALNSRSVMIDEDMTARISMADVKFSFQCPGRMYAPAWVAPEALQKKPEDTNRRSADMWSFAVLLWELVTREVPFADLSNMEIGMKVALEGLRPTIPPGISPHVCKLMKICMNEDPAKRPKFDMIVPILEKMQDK

[7] = biological target: Calcium/calmodulin-dependent protein kinase type II subunit gamma (Homo sapiens, UniProt Q13555); experiment: Inhibition of CAMK2g in human HeLa cells lysate at 2 uM pre incubated for 15 mins followed by ADP acyl phosphate probe addition and measured after 10 mins by LC-MS/MS analysis relative to control; type: subcellular; conditions: time 25.0 min
Outline: (§1)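 KiNativ-type profiling in HeLa lysate (5 mg/mL total protein). Lysate preincubated 15 min with inhibitor at 50, 10, 2, 0.8 or 0 μM, then ATP or ADP acylphosphate probe added (5 μM final) for 10 min. Reaction stopped with urea and analysed by targeted MS, using up to four fragment ions per kinase peptide-probe conjugate. % inhibition calculated against untreated lysate. Duplicate reactions.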

Ephrin type-A receptor 2 = Ephrin type-A receptor 2 (Homo sapiens, UniProt P29317); experiment: Inhibition of EphA2 in human HeLa cells lysate at 2 uM pre incubated for 15 mins followed by ATP acyl phosphate probe addition and measured after 10 mins by LC-MS/MS analysis relative to control; type: subcellular; conditions: time 25.0 min
[8] = biological target: Serine-protein kinase ATM (Homo sapiens, UniProt Q13315); experiment: Inhibition of ATM in human HeLa cells lysate at 2 uM pre incubated for 15 mins followed by ADP acyl phosphate probe addition and measured after 10 mins by LC-MS/MS analysis relative to control; type: subcellular; conditions: time 25.0 min; outline: as §1
Chain of Serine-protein kinase ATM (Q13315 whole entry, the tested form may be a part): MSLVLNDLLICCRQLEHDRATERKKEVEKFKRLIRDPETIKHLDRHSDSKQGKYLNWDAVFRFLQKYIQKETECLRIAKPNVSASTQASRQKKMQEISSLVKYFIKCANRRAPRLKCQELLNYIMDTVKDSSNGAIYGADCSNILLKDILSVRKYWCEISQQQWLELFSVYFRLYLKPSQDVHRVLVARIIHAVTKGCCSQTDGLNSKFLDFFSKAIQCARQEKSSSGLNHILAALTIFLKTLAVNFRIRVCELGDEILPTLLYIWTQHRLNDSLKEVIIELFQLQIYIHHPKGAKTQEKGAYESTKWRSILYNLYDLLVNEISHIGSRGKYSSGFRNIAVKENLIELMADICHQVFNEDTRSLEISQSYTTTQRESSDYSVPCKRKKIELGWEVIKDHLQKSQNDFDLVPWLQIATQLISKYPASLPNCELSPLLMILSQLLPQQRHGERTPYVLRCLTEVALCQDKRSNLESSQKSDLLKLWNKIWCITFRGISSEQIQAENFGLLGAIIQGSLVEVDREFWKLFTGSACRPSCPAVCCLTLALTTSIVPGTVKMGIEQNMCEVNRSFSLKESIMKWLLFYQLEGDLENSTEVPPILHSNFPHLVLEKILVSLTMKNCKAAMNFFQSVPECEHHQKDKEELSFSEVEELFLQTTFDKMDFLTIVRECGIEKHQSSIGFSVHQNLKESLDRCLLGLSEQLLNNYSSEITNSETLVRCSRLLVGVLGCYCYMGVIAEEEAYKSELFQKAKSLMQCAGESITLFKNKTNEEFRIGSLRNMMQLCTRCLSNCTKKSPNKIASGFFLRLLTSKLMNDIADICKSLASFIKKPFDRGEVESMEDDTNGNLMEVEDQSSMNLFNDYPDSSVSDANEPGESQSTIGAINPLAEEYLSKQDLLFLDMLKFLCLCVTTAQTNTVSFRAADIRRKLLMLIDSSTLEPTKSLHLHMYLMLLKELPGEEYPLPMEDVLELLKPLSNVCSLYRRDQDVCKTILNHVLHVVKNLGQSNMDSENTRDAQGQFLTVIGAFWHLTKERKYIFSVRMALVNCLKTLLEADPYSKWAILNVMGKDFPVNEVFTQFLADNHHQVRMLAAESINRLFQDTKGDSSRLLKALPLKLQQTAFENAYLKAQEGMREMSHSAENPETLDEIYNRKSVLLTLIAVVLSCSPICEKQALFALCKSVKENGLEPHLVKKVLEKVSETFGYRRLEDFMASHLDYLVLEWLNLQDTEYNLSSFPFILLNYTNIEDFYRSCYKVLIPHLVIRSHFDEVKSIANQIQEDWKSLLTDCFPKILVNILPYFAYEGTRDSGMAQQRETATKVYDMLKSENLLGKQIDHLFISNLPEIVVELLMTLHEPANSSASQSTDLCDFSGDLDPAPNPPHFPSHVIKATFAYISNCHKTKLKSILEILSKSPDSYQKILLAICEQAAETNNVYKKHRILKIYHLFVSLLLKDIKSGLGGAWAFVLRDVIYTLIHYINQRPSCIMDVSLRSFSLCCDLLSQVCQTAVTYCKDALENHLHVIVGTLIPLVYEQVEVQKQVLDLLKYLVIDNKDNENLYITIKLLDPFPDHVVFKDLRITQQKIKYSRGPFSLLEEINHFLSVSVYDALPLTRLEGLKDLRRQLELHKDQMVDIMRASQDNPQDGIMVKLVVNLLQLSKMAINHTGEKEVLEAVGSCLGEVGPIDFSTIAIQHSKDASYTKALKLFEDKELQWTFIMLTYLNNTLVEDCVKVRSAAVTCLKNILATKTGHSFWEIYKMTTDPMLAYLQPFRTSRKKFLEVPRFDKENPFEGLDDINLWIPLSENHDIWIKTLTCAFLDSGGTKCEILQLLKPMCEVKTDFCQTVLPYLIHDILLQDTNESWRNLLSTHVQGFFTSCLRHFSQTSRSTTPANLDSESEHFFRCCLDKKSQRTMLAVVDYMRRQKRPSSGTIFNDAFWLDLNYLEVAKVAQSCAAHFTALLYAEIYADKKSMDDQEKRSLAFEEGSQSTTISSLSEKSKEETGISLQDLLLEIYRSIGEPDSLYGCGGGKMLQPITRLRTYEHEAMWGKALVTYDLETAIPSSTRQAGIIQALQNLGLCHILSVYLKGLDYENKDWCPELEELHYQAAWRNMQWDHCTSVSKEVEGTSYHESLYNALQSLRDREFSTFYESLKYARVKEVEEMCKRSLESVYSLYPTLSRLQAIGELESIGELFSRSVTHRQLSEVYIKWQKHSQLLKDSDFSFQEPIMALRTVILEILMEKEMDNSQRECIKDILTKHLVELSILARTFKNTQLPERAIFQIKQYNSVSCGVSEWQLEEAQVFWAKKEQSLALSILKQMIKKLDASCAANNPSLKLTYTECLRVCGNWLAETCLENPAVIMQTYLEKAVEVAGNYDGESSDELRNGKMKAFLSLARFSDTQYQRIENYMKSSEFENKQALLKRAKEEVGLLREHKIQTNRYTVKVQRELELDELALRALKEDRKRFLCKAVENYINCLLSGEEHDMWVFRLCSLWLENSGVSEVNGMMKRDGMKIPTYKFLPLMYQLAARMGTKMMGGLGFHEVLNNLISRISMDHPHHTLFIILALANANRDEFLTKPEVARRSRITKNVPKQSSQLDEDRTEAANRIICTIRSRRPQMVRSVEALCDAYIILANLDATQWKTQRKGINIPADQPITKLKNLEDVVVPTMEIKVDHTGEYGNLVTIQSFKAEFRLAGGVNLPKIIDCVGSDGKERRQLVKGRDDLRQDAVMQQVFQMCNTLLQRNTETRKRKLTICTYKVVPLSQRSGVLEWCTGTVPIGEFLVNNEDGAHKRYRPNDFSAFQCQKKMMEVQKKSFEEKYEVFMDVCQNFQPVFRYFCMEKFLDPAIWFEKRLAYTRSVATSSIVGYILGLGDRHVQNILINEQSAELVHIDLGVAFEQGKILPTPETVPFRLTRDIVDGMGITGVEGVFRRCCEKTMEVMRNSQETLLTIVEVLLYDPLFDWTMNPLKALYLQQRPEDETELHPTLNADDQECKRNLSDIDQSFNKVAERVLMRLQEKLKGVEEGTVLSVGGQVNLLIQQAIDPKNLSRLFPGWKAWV

[9] = biological target: Ribosomal protein S6 kinase alpha-1 (Homo sapiens, UniProt Q15418); experiment: Inhibition of RSK1 domain 2 K1 site in human HeLa cells lysate at 2 uM pre incubated for 15 mins followed by ADP acyl phosphate probe addition and measured after 10 mins by LC-MS/MS analysis relative to control; type: subcellular; conditions: time 25.0 min
Chain of Ribosomal protein S6 kinase alpha-1 (Q15418 whole entry, the tested form may be a part): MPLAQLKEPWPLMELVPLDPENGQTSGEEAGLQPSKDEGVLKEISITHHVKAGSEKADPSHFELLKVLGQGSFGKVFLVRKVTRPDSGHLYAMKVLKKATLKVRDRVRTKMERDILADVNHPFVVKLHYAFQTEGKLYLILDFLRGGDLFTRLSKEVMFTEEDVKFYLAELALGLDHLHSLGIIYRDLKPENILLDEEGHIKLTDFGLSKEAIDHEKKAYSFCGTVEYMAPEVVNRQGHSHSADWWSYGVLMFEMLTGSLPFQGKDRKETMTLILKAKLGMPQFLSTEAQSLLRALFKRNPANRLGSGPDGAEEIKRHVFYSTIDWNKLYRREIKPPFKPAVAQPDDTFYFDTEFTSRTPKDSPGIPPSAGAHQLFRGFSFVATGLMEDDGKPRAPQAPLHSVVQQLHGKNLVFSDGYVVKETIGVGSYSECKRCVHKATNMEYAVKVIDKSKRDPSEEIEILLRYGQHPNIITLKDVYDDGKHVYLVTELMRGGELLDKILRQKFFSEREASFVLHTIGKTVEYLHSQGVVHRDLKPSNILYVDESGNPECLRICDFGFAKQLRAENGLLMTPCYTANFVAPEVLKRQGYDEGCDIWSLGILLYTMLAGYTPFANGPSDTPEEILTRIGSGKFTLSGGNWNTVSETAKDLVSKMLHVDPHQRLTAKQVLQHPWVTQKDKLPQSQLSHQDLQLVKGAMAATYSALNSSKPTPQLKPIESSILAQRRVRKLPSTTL

[10] = biological target: Epidermal growth factor receptor (Homo sapiens, UniProt P00533); experiment: Inhibition of EGFR in human HeLa cells lysate at 50 uM pre incubated for 15 mins followed by ADP acyl phosphate probe addition and measured after 10 mins by LC-MS/MS analysis relative to control; type: subcellular; conditions: time 25.0 min

Chain of Dual specificity protein kinase TTK (Homo sapiens) (P33981 whole entry): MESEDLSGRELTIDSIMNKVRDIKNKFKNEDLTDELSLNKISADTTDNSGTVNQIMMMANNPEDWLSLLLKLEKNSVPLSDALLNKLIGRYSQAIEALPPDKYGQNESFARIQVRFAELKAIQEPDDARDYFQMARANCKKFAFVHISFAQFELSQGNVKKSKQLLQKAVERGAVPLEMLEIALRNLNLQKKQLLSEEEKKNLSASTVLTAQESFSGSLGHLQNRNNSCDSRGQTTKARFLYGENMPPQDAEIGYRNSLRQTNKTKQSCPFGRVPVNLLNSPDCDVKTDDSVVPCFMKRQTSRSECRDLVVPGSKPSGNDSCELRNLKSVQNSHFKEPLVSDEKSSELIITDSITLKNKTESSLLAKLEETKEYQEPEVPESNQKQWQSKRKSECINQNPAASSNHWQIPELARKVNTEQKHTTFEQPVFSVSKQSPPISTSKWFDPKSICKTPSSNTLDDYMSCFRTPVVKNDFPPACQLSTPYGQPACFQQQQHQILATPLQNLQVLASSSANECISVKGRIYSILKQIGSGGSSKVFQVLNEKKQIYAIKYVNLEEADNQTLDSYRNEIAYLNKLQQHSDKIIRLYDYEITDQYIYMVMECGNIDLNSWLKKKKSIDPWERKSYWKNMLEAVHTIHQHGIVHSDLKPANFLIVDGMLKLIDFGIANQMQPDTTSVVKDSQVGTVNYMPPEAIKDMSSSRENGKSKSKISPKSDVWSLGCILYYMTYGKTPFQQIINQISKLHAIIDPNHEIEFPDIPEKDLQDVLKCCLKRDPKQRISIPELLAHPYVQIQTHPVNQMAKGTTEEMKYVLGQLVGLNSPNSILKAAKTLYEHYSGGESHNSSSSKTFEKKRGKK

CCOc1cc(N2CCC(O)CC2)ccc1Nc1ncc2c(n1)N(C)c1ccccc1C(=O)N2C
Activity [1]: 19%
inhibition [2]: -8.4%
IC50 [3]: > 50 µM
inhibition [4]: -7.7%
IC50 [5]: > 50 µM
inhibition [6]: -6.7%
inhibition [7]: -2.2%
inhibition (Ephrin type-A receptor 2): -7.6%
inhibition [8]: 2.3%
inhibition [9]: 18%
inhibition [10]: 5.9%
